Data as given in ChEMBL document CHEMBL3102831 (Bioorg Med Chem Lett, 2014).
pIC50: −log10 of the molar value. Calls of active or inactive are those of the source. The rule behind the calls is not given here.

Assays:
[1] = tested on: HeLa; experiment: Cytotoxicity against human HeLa cells after 48 hrs by MTT assay; assay type: functional, cell-based
[2] = tested on: HCT-116; experiment: Cytotoxicity against human HCT116 cells after 48 hrs by MTT assay; assay type: functional, cell-based; details: HCT-116, 48 h
[3] = tested on: HepG2; experiment: Cytotoxicity against human HepG2 cells after 48 hrs by MTT assay; assay type: functional, cell-based; details: HepG2, 48 h
[4] = Cytotoxicity against human SPCA2 cells after 48 hrs by MTT assay; assay type: functional, cell-based; details: SPCA2, 48 h
[5] = tested on: HUVEC; experiment: Cytotoxicity against human HUVEC after 48 hrs by MTT assay; assay type: cell-based
[6] = tested on: CNE; experiment: Cytotoxicity against human CNE cells after 48 hrs by MTT assay; assay type: functional, cell-based
[7] = Cytotoxicity against human COLO320DM cells; assay type: functional, cell-based; details: COLO 320DM
[8] = tested on: HCT-116; experiment: Cytotoxicity against human HCT116 cells; assay type: functional, cell-based
[9] = tested on: DNA; experiment: Binding affinity to F32T oligonucleotide DNA assessed as change in melting temperature by FRET assay
[10] = tested on: HCT-116; experiment: Cell cycle arrest in human HCT116 cells assessed as accumulation at G1 phase after 48 hrs using propidium iodide staining by FACS analysis (reference value: 39.08%); assay type: functional
In short: (§1)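 HCT116 cells exposed 48 h to compound at 3 and 5 µM, with untreated cells as control. Cells were stained with propidium iodide, and DNA content was measured by flow cytometry. Read-out is the percentage of cells in G1, S and G2 phases.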

[11] = tested on: HCT-116; experiment: Cell cycle arrest in human HCT116 cells assessed as accumulation at S phase after 48 hrs using propidium iodide staining by FACS analysis (reference value: 23.29%); assay type: functional; in short: as §1
[12] = tested on: HCT-116; experiment: Induction of apoptosis in human HCT116 cells assessed as change in mitochondrial membrane potential after 24 hrs by JC-1 staining; assay type: functional, cell-based
In short: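 HCT116 cells treated 24 h at 3 and 5 µM, with untreated cells as 24 h control. Cells were stained with JC-1 and viewed by fluorescence microscopy. Monomer was excited at 514 nm with emission 515–545 nm (green); J-aggregates were excited at 585 nm with emission 570–600 nm (red). Potential loss is read as a red-to-green shift.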

[13] = tested on: HCT-116; experiment: Cell cycle arrest in human HCT116 cells assessed as accumulation at S phase at 3 uM after 48 hrs using propidium iodide staining by FACS analysis (reference value: 36.84%); assay type: functional
[14] = tested on: HCT-116; experiment: Cell cycle arrest in human HCT116 cells assessed as accumulation at G1 phase at 5 uM after 48 hrs using propidium iodide staining by FACS analysis (reference value: 39.08%); assay type: functional
[15] = tested on: HCT-116; experiment: Cell cycle arrest in human HCT116 cells assessed as accumulation at G2 phase at 5 uM after 48 hrs using propidium iodide staining by FACS analysis (reference value: 24.09%); assay type: functional
[16] = tested on: HCT-116; experiment: Induction of apoptosis in human HCT116 cells assessed as late apoptotic cells at 5 uM after 24 hrs using annexin V-FITC/propidium iodide by flow cytometry (reference value: 3.3%); assay type: functional
[17] = tested on: HCT-116; experiment: Cell cycle arrest in human HCT116 cells assessed as accumulation at S phase at 5 uM after 48 hrs using propidium iodide staining by FACS analysis (reference value: 36.84%); assay type: functional
[18] = tested on: HCT-116; experiment: Induction of apoptosis in human HCT116 cells assessed as viable cells at 3 uM after 24 hrs using annexin V-FITC/propidium iodide by flow cytometry (reference value: 90%); assay type: functional; details: HCT-116, 24 h, read-out: Activity
[19] = tested on: HCT-116; experiment: Induction of apoptosis in human HCT116 cells assessed as viable cells at 5 uM after 24 hrs using annexin V-FITC/propidium iodide by flow cytometry (reference value: 90%); assay type: functional; details: HCT-116, 24 h, read-out: Activity
[20] = tested on: HCT-116; experiment: Cell cycle arrest in human HCT116 cells assessed as accumulation at G1 phase at 3 uM after 48 hrs using propidium iodide staining by FACS analysis (reference value: 39.08%); assay type: functional
[21] = tested on: HCT-116; experiment: Induction of apoptosis in human HCT116 cells assessed as necrotic cells at 5 uM after 24 hrs using annexin V-FITC/propidium iodide by flow cytometry (reference value: 2.8%); assay type: functional
[22] = tested on: HCT-116; experiment: Induction of apoptosis in human HCT116 cells assessed as early apoptotic cells at 5 uM after 24 hrs using annexin V-FITC/propidium iodide by flow cytometry (reference value: 3.9%); assay type: functional
[23] = tested on: HCT-116; experiment: Induction of apoptosis in human HCT116 cells assessed as apoptotic morphology at 3 to 5 uM after 24 hrs by Hoechst […] staining; assay type: functional, cell-based
In short: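 HCT116 cells were treated with compound at 3 and 5 µM for 24 h, alongside 24 h untreated controls. Cells were stained with Hoechst 33258 and examined by fluorescence microscopy. Bright blue nuclei from chromatin condensation and karyopyknosis were scored as apoptotic, and uniform light blue nuclei as live.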

[24] = tested on: HCT-116; experiment: Induction of apoptosis in human HCT116 cells assessed as activation of caspase 3 and 8 after 24 hrs by RT-PCR analysis; assay type: functional, cell-based
[25] = tested on: HCT-116; experiment: Induction of apoptosis in human HCT116 cells assessed as early apoptotic cells at 3 uM after 24 hrs using annexin V-FITC/propidium iodide by flow cytometry (reference value: 3.9%); assay type: functional
[26] = tested on: DNA; experiment: Binding affinity to calf thymus DNA at 1.5 x 10^-5 M by circular dichroism analysis; assay type: nucleic-acid assay; details: Bos taurus
In short: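 Circular dichroism spectra recorded on ct-DNA at 1.5 × 10^-4 M, alone and with compound at 1.5 × 10^-5 M. Spectra compared with and without compound.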

[27] = tested on: HCT-116; experiment: Cell cycle arrest in human HCT116 cells assessed as accumulation at G2 phase at 3 uM after 48 hrs using propidium iodide staining by FACS analysis (reference value: 24.09%); assay type: functional
[28] = tested on: DNA; experiment: Binding affinity to calf thymus DNA at DNA and compound ratio 1:1 to 6:1 by UV-vis absorption spectra analysis; assay type: nucleic-acid assay; details: Bos taurus
[29] = tested on: HCT-116; experiment: Induction of apoptosis in human HCT116 cells assessed as change in mitochondrial membrane potential at 3 to 5 uM after 24 hrs by JC-1 staining; assay type: functional, cell-based
In short: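 HCT116 cells were exposed for 24 h at 3 and 5 µM, with untreated 24 h controls, then stained with JC-1. Monomer and J-aggregates were excited at 514 and 585 nm. Emission was collected at 515–545 nm (green) and 570–600 nm (red), and cells were imaged by fluorescence microscopy.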

[30] = tested on: HCT-116; experiment: Induction of apoptosis in human HCT116 cells assessed as late apoptotic cells at 3 uM after 24 hrs using annexin V-FITC/propidium iodide by flow cytometry (reference value: 3.3%); assay type: functional
[31] = tested on: DNA; experiment: Binding affinity to calf thymus DNA at compound and GelRed ratio 1:1 to 9:1 by fluorescence emission spectra analysis; assay type: nucleic-acid assay; details: Bos taurus
In short: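 Competitive displacement assay. GelRed was pre-incubated with ct-DNA for 30 min at [GelRed]/[DNA] = 1:10, then titrated with compound. Emission was read around 590 nm with 350 nm excitation. Quenching constant Kq was obtained by linear Stern–Volmer fitting.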

[32] = tested on: HCT-116; experiment: Induction of apoptosis in human HCT116 cells assessed as necrotic cells at 3 uM after 24 hrs using annexin V-FITC/propidium iodide by flow cytometry (reference value: 2.8%); assay type: functional

Structure (SMILES): CCOP(=O)(OCC)C(NC(=O)c1cc(O)c2c(c1)C(=O)c1cccc(O)c1C2=O)c1cccc(C)c1 (configuration not stated)
- pIC50 [1]: 4.13
- pIC50 [2]: 4.34
- pIC50 [3]: 4.21
- pIC50 [4]: 4.17
- pIC50 [5]: < 4.00
- pIC50 [6]: 4.13

Structure (SMILES): O=C(O)c1cc(O)c2c(c1)C(=O)c1cccc(O)c1C2=O [RHEIN]
- pIC50 [7]: 4.20
- pIC50 [8]: 3.87
- pIC50 [5]: 4.05
- ΔTm [9]: 2 °C

Structure (SMILES): CCOP(=O)(OCC)C(NC(=O)c1cc(O)c2c(c1)C(=O)c1cccc(O)c1C2=O)c1ccc2ccccc2c1 (configuration not stated)
- pIC50 [1]: < 4.00
- pIC50 [2]: < 4.00
- pIC50 [3]: < 4.00
- pIC50 [4]: < 4.00
- pIC50 [5]: < 4.00
- pIC50 [6]: < 4.00

Structure (SMILES): CCOP(=O)(OCC)C(NC(=O)c1cc(O)c2c(c1)C(=O)c1cccc(O)c1C2=O)c1ccccc1 (configuration not stated)
- pIC50 [1]: 4.42
- pIC50 [2]: 4.75
- pIC50 [3]: 4.41
- pIC50 [4]: 4.56
- pIC50 [5]: < 4.00
- pIC50 [6]: 4.46

Structure (SMILES): O=c1[nH]cc(F)c(=O)[nH]1 [FLUOROURACIL]
- pIC50 [1]: 4.45
- pIC50 [2]: 5.24
- Activity [10]: 65.6%
- pIC50 [3]: 4.52
- pIC50 [4]: 4.37
- Activity [11]: 28%
- pIC50 [5]: 4.25
- Activity [12]: Active
- pIC50 [6]: 4.40

Structure (SMILES): CCOP(=O)(OCC)C(NC(=O)c1cc(O)c2c(c1)C(=O)c1cccc(O)c1C2=O)c1ccc(C)cc1 (configuration not stated)
- pIC50 [1]: 4.05
- pIC50 [2]: 4.27
- pIC50 [3]: 4.11
- pIC50 [4]: 4.13
- pIC50 [5]: < 4.00
- pIC50 [6]: 4.10

Structure (SMILES): CCOP(=O)(OCC)C(NC(=O)c1cc(O)c2c(c1)C(=O)c1cccc(O)c1C2=O)c1c2ccccc2cc2ccccc12 (configuration not stated)
- pIC50 [1]: < 4.00
- pIC50 [2]: < 4.00
- pIC50 [3]: < 4.00
- pIC50 [4]: < 4.00
- pIC50 [5]: < 4.00
- pIC50 [6]: < 4.00

Structure (SMILES): CCOP(=O)(OCC)C(NC(=O)c1cc(O)c2c(c1)C(=O)c1cccc(O)c1C2=O)c1cccc(OC)c1 (configuration not stated)
- pIC50 [1]: 4.71
- Activity [13]: 34.66%
- Activity [14]: 49.67%
- Activity [15]: 17.9%
- Activity [16]: 6.5%
- Activity [17]: 32.44%
- pIC50 [2]: 5.27
- viability at 3 µM [18]: 53%
- viability at 5 µM [19]: 57.5%
- Activity [20]: 45.26%
- Activity [21]: 2.6%
- Activity [22]: 33.5%
- pIC50 [3]: 4.66
- pIC50 [4]: 4.55
- Activity [23]: Active
- Activity [24]: Dose-dependent effect
- Activity [25]: 32.5%
- Activity [26]: Active
- Activity [27]: 20.09%
- Kb [28]: 1.03 ×10⁴ /M
- pIC50 [5]: < 4.00
- Activity [29]: Active
- Activity [30]: 10.5%
- Kq [31]: 1660
- Activity [32]: 4%
- ΔTm [9]: 3.1 °C
- pIC50 [6]: 4.62

Structure (SMILES): CCOP(=O)(OCC)C(NC(=O)c1cc(O)c2c(c1)C(=O)c1cccc(O)c1C2=O)c1ccc(F)cc1 (configuration not stated)
- pIC50 [1]: 4.02
- pIC50 [2]: 4.24
- pIC50 [3]: 4.23
- pIC50 [4]: 4.61
- pIC50 [5]: < 4.00
- pIC50 [6]: 4.46

Structure (SMILES): CCOP(=O)(OCC)C(NC(=O)c1cc(O)c2c(c1)C(=O)c1cccc(O)c1C2=O)c1cccc(Br)c1 (configuration not stated)
- pIC50 [1]: 4.11
- pIC50 [2]: 4.40
- pIC50 [3]: 4.21
- pIC50 [4]: 4.12
- pIC50 [5]: < 4.00
- pIC50 [6]: 4.40
